ChEMBL document CHEMBL1148284, “Antagonist analogue of 6-[3'-(1-adamantyl)-4'-hydroxyphenyl]-2-naphthalenecarboxylic acid (AHPN) family of apoptosis inducers that effectively blocks AHPN-induced apoptosis but not cell-cycle arrest” (2004)
Each block holds one compound with its values, some of them ahead of it. Activity calls are given as the source filed them. No cut-off for these calls is given here.

Tests used:
NCI-H460 [1] = experiment: Inhibition of H460 cell proliferation after 144 hr treatment at 0.1E-6M; format: functional, Homo sapiens
Summary of the method: (§1)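 H460 lung cancer cells grown in RPMI 1640 with 10% FCS and treated 144 h (0.1% Me2SO vehicle). Nuclei stained with DAPI and scored under fluorescence microscopy. Value is the average of triplicates.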

NCI-H460 [2] = experiment: Inhibition of H460 cell proliferation after 144 hr treatment at 1E-6M; format: functional, Homo sapiens; summary of the method: as §1
HL-60 [3] = experiment: Induction of apoptosis in HL60R leukemia cells after 24 hr r treatment at 0.1E-6M; format: functional, Homo sapiens
Summary of the method: (§2)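 Cells exposed to agonist in medium with 0.1% Me2SO vehicle: HL-60R for 24 h, MDA-MB-231 for 96 h. Cells fixed and stained with acridine orange; apoptotic nuclei scored by nuclear fragmentation in 200-cell fields. Percent apoptosis is the average of triplicates.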

HL-60 [4] = experiment: Induction of apoptosis in HL60R leukemia cells after 24 hr r treatment at 1E-6M; format: functional, Homo sapiens; summary of the method: as §2
BT-20 = experiment: Inhibition of BT-20 breast cancer cell proliferation at 1E-7 M; Inhibitory activity; format: functional, cell-based; details: Homo sapiens
MCF7 = experiment: Inhibition of MCF-7 cell proliferation at 1E-7M; Inhibitory activity; format: functional, cell-based; details: Homo sapiens
MDA-MB-231 [5] = experiment: Induction of apoptosis in MDA-MB-231 breast cancer cells after 96 hr at 0.5E-6M; format: functional, Homo sapiens; summary of the method: as §2
MDA-MB-231 [6] = experiment: Induction of apoptosis in MDA-MB-231 breast cancer cells after 96 hr at 1E-6M; format: functional, Homo sapiens; summary of the method: as §2
MDA-MB-468 = experiment: Inhibition of MDA-MB-468 cell proliferation at 0.5E-6M; Inhibitory activity; format: functional, cell-based; details: Homo sapiens
Summary of the method: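 MDA-MB-468 cells (1.0 × 10^5) seeded in DMEM/F12 with 5% FBS; after 24 h, 0.5 × 10^-6 M agent added, with or without 2.0 × 10^-6 M antagonist. Incubated 72 h, then proliferation read by colorimetric assay relative to the agent-alone control. Triplicates, 0.1% Me2SO.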

[7] = target: T1, Retinoic acid receptor RXR-alpha (Homo sapiens) (UniProt P19793); experiment: Displacement of [3H]9-cis-RA from Retinoic acid receptor RXR-alpha LBD
T1 sequence (whole entry): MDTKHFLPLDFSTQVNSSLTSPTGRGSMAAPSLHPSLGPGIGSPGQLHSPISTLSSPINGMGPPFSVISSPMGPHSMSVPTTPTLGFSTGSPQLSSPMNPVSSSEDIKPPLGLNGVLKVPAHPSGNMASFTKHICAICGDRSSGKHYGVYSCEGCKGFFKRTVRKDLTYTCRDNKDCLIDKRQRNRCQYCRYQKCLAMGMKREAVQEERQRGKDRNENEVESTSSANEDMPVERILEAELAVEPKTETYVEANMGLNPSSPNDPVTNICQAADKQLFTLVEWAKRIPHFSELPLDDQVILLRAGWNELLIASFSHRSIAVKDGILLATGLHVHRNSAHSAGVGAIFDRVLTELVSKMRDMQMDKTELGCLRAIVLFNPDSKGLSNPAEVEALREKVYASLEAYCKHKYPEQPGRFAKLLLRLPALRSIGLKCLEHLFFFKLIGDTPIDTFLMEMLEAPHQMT
Summary of the method: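 Bacterially expressed receptor LBDs (RARs as GST fusions, RXRα as His6 fusion; about 1.0 × 10^-8 M) incubated with 1.0 × 10^-9 M [11,12-3H2]9-cis-RA (43 Ci/mmol), with or without 1.0 × 10^-9 M unlabeled competitor. Bound and free radioligand separated by Sephadex G-50 gel filtration; mean ± SEM of three independent experiments.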

[8] = target: T2, Retinoic acid receptor alpha (Homo sapiens) (UniProt P10276); experiment: Transcriptional activation in CV-1 cells expressing RAR alpha at 1E-6M; format: functional, cell-based; details: Cercopithecidae
T2 sequence (whole entry): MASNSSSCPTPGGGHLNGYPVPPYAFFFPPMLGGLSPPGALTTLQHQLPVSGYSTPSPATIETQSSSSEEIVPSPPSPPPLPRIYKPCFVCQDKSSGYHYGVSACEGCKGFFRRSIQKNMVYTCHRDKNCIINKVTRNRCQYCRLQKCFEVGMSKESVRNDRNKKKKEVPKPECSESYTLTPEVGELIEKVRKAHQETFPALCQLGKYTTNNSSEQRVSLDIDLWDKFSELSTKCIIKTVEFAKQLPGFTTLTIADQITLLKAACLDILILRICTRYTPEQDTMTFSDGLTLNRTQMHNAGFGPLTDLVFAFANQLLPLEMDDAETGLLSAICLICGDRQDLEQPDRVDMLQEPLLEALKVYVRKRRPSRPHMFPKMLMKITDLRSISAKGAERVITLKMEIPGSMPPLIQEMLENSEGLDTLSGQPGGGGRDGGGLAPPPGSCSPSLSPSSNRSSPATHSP
Summary of the method: (§3)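 CV-1 cells in DMEM with 10% FCS, calcium-precipitate transfected with (TREpal)2-tk-CAT plus RAR expression vector and β-gal vector. After 20 h, switched to 5% charcoal-stripped FCS and treated 24 h. CAT activity normalized to β-gal and expressed relative to 1.0 × 10^-6 M trans-RA as 100%.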

[9] = target: T3, Retinoic acid receptor beta (Homo sapiens) (UniProt P10826); experiment: Transcriptional activation in CV-1 cells expressing RAR beta at 1E-6M; format: functional, cell-based; details: Cercopithecidae
T3 sequence (whole entry): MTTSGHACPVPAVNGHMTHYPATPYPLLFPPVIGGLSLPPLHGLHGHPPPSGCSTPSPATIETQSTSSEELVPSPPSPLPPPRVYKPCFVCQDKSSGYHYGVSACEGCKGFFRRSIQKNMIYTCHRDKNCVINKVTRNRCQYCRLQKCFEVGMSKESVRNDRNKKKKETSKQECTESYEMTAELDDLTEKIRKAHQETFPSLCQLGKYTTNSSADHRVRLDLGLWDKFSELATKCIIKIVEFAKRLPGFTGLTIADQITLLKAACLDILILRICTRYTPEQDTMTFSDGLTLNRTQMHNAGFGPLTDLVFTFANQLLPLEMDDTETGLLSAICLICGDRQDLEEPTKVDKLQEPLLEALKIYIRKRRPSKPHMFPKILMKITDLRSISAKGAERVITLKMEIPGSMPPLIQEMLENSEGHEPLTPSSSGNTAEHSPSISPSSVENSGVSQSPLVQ

[10] = target: T4, Retinoic acid receptor gamma (Homo sapiens) (UniProt P13631); experiment: Transcriptional activation in CV-1 cells expressing RAR gamma at 1E-6M; format: functional, cell-based; details: Cercopithecidae; summary of the method: as §3
T4 sequence (whole entry): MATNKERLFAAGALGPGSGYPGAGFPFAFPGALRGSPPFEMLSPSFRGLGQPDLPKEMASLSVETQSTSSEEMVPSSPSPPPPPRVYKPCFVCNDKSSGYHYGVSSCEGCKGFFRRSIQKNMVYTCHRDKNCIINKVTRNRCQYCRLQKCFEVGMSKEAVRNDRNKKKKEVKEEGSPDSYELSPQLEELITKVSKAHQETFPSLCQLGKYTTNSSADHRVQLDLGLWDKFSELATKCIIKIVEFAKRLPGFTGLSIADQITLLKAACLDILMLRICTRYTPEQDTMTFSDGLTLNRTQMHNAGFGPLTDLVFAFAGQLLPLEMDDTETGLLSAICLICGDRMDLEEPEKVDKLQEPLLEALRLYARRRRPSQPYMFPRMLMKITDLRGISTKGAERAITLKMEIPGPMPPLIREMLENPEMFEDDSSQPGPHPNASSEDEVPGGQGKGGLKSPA

NCI-H460 [11] = experiment: Suppression of H460 lung cancer cell apoptosis induced by 1E-6M 5-Cl-AHPN; From 34% to 9%; format: functional, Homo sapiens
Summary of the method: (§4)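 H460 and LNCaP cells (RPMI 1640, 10% FCS) treated 36 h with 1.0 × 10^-6 M inducer alone or with 1.0 × 10^-6 M antagonist. Cells trypsinized, fixed in 3.7% paraformaldehyde, stained with DAPI (50 µg/mL), and apoptotic nuclear morphology scored by fluorescence microscopy. Apoptosis = apoptotic/total cells × 100.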

LNCaP = experiment: Suppression of LNCaP prostate cancer cell apoptosis induced by 1E-6M 5-Cl-AHPN; From 31% to 15%; format: functional, Homo sapiens; summary of the method: as §4

Structure (SMILES): CCOc1cc(/C=C/C(=O)O)ccc1-c1ccc(O)c(C23CC4CC(CC(C4)C2)C3)c1
Inhibition (NCI-H460 [1]): 14%
Inhibition (NCI-H460 [2]): 52%
Apoptosis (HL-60 [3]): 0%
Apoptosis (HL-60 [4]): 29%

Structure (SMILES): Cc1c(-c2ccc(O)c(C34CC5CC(CC(C5)C3)C4)c2)ccc2cc(C(=O)O)ccc12
inhibition (BT-20): Inhibitory activity
Apoptosis (HL-60 [3]): 29%
Apoptosis (HL-60 [4]): 70%
inhibition (MCF7): Inhibitory activity
Apoptosis (MDA-MB-231 [5]): 14%

Structure (SMILES): Cc1cc(/C=C/C(=O)O)ccc1-c1ccc(O)c(C23CC4CC(CC(C4)C2)C3)c1
Apoptosis (HL-60 [3]): 10%
Apoptosis (HL-60 [4]): 95%
Apoptosis (MDA-MB-231 [5]): 5%
Apoptosis (MDA-MB-231 [6]): 30%

Displacement [7]: 16%
Structure (SMILES): O=C(O)/C=C/c1ccc(-c2ccc(O)c(C34CC5CC(CC(C5)C3)C4)c2)c(Cl)c1
Apoptosis (HL-60 [3]): 51%
Apoptosis (HL-60 [4]): 94%
Apoptosis (MDA-MB-231 [5]): 31%
Apoptosis (MDA-MB-231 [6]): 43%
inhibition (MDA-MB-468): Active

Transcriptional activation [8]: 8%
Transcriptional activation [9]: 85%
Transcriptional activation [10]: 103%
Structure (SMILES): O=C(O)/C=C/c1ccc(-c2ccc(O)c(C34CC5CC(CC(C5)C3)C4)c2)cc1 [ADAROTENE]
Apoptosis (HL-60 [3]): 90%
Apoptosis (HL-60 [4]): 98%
Apoptosis (MDA-MB-231 [5]): 53%
Apoptosis (MDA-MB-231 [6]): 58%

Structure (SMILES): CC(=O)NCCCOc1cc(/C=C/C(=O)O)ccc1-c1ccc(O)c(C23CC4CC(CC(C4)C2)C3)c1
Suppression (NCI-H460 [11]): 9%
Apoptosis (HL-60 [3]): 0%
Apoptosis (HL-60 [4]): 0%
Apoptosis (MDA-MB-231 [5]): 0%
Apoptosis (MDA-MB-231 [6]): 1%
Suppression (LNCaP): 15%

Transcriptional activation [8]: 21%
Transcriptional activation [9]: 78%
Transcriptional activation [10]: 88%
Structure (SMILES): O=C(O)c1ccc2cc(-c3ccc(O)c(C45CC6CC(CC(C6)C4)C5)c3)ccc2c1 [O-DEMETHYLATED ADAPALENE]
Inhibition (NCI-H460 [1]): 20%
Inhibition (NCI-H460 [2]): 80%
Apoptosis (HL-60 [3]): 78%
Apoptosis (HL-60 [4]): 98%
Apoptosis (MDA-MB-231 [5]): 26%
Apoptosis (MDA-MB-231 [6]): 46%

Structure (SMILES): O=C(O)c1ccc2c(Cl)c(-c3ccc(O)c(C45CC6CC(CC(C6)C4)C5)c3)ccc2c1
Inhibition (NCI-H460 [1]): 56%
Inhibition (NCI-H460 [2]): 71%
Apoptosis (HL-60 [3]): 62%
Apoptosis (HL-60 [4]): 94%
Apoptosis (MDA-MB-231 [5]): 21%
Apoptosis (MDA-MB-231 [6]): 41%
